One compound from PubChem BioAssay AID504899 (The Scripps Research Institute Molecular Screening Center, 2011) can be followed below.

The assay has as its system DIO C57BL/6 mice, hepatic G6Pase mRNA, 15 mg/kg ip 6 d. As to the kind of experiment: hepatic gluconeogenesis reduction in obese mice, late-stage follow-up, in vivo study for RORA inverse agonist project, diet-induced obese mice, pyruvate tolerance test, powder sample (AID 504899). The settings on record: stronger effect = lower value. In outline: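 System: Obese high-fat-fed male C57BL/6 mice, 30 weeks old | Also added: Pyruvate challenge, 2 g/kg intraperitoneal | Times: 6 h fast before pyruvate, glucose sampled 0, 15, 30, 60 min post-challenge | Detection: Glucometer blood glucose plus liver gene mRNA | Read-out: Gene expression and glucose as % of vehicle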

Compound `O=S(=O)(Nc1ccc(C(O)(C(F)(F)F)C(F)(F)F)cc1)c1cccs1` yielded a PEPCK mRNA expression (DIO C57BL/6 mice, 15 mg/kg ip 6 d, measured here: hepatic PEPCK mRNA, % control) of 51%. For the same compound, the blood glucose (DIO C57BL/6 mice, 15 mg/kg ip 6 d, measured here: pyruvate tolerance test blood glucose) amounted to 76%. Further, the G6Pase mRNA expression (dose or concentration not given here) is 52%.
